This excerpt belongs to a sample that is enriched for hits.
Lmaj promast = Leishmania major promastigote growth inhibition. Leishmania major promastigotes, resazurin fluorescence viability. inhibition, % at 10 µM. 9% of 200,000 active;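 further: promastigotes grown with compound for 44 hours at 28 °C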
PKD1 kinase inh = blocks activity of human protein kinase D1; AID 797; PKD1 kinase fluorescence polarization assay; 0.056% of 200,000 active; inhibition, % (test concentration not listed); Q15139
Target sequence (Q15139 whole entry, looked up): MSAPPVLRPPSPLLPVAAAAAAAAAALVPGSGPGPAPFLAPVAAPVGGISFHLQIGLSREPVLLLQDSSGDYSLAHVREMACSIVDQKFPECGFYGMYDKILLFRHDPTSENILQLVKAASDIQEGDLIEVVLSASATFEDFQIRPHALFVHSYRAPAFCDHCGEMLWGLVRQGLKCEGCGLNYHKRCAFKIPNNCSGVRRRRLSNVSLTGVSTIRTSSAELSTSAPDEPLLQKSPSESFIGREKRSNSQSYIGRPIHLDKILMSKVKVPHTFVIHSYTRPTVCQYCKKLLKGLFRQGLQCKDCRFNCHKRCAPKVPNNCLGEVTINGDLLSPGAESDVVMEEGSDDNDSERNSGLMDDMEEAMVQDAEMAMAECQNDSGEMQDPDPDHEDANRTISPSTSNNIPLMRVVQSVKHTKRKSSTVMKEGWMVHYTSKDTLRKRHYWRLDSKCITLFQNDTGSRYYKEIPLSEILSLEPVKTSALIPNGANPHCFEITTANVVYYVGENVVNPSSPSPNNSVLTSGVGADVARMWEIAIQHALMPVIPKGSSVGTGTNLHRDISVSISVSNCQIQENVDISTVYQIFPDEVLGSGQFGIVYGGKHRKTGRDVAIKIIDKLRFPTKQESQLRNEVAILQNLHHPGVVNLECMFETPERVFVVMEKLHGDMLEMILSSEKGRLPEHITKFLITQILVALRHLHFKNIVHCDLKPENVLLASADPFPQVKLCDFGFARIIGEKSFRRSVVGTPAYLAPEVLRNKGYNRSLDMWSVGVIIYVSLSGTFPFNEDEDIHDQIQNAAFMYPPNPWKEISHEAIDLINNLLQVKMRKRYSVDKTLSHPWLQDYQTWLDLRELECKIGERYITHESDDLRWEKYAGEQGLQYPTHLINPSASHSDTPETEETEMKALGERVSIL
Avidin bead fluor = compound fluoresces at 488/530 nm on avidin beads | 0.38% of 220,000 active | compound fluorescence 488/530 nm, flow cytometry; active compounds read high | fluorescence (KMESF) at 10 µM; in the data active means fluorescence above about 47
GSH bead fluor = GSH bead compound fluorescence profile. fluorescence (KMESF) at 10 µM. GSH beads flow cytometry, compound fluorescence 488/530 nm; active compounds read high. AID 1776. 0.25% of 190,000 active; in the data active means fluorescence above about 89;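 further: glutathione beads carrying GST-tagged Bcl family fusion proteins plus one bare bead set; values are compound well signal with DMSO vehicle wells as background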
ABCB1 inh = inhibitors of human ABCB1 transporter, ABCG2 counter-screen; AID 1326; 0.067% of 190,000 active; P08183; inhibition, % at 6.6 µM; CCRF-Adr cells, JC-1 efflux, flow cytometry; in the data active means inhibition above about 40%;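 further: 0% = vehicle and 100% = reference inhibitor; higher value means more JC-1 retained so stronger ABCB1 efflux block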
ABCG2 inh = inhibitors of human ABCG2 transporter, ABCB1 counter-screen | AID 1325 | Q9UNQ0 | 0.1% of 190,000 active | inhibition, % at 6.6 µM | IgMXP3 cells, JC-1 efflux, flow cytometry;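 active means inhibition above 80%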;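 further: 0% = DMSO and 100% = nicardipine control wells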
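test system = two drug-resistant human cell lines, ABCG2 and ABCB1 | amount = 3 million cells/mL final, two lines in 1:1 ratio | reagent = JC-1 transporter substrate | doses = one concentration, 6.6 µM final | incubation = 10 min at 25 °C | signal = flow cytometric JC-1 green MFI at 530 nm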
Numbers without * were called inactive. Unless noted, no stated cut-off is given here; in the data, active means inhibition above about 50%; inactive means the rest.

How did O=[N+]([O-])c1cc(Cl)ccc1N1CCCC1 do in these assays?
Lmaj promast: -1; PKD1 kinase inh: 4; Avidin bead fluor: 11; GSH bead fluor: 14; ABCB1 inh: 2; ABCG2 inh: 9

What do the screens show for `CCCC[n+]1ccn(-c2nc3ccccc3nc2[N-]S(=O)(=O)c2ccccc2)c1`?
Lmaj promast: 54*; PKD1 kinase inh: 0; GSH bead fluor: 40; ABCB1 inh: 0; ABCG2 inh: 1

Results for CCCC(=O)NC(c1ccco1)c1cc(Cl)c2cccnc2c1O (configuration not stated) ?
Lmaj promast: -2; PKD1 kinase inh: 6; Avidin bead fluor: 8; GSH bead fluor: 18; ABCB1 inh: 1; ABCG2 inh: 9

Results for Cc1ccc(Oc2ncc(CN3CCOCC3)s2)cc1 ?
Lmaj promast: 77*; PKD1 kinase inh: -10; Avidin bead fluor: 2; GSH bead fluor: 22; ABCB1 inh: 0; ABCG2 inh: 1

How did CCCCSC(=S)NC1CCS(=O)(=O)C1 (configuration not stated) do in these assays?
Lmaj promast: 95*; PKD1 kinase inh: -5; Avidin bead fluor: 12; GSH bead fluor: 3; ABCB1 inh: 1; ABCG2 inh: 5

How did CC(=O)NC(CCS(C)(=O)=O)C(=O)Nc1ccc(F)cc1Cl (configuration not stated) do in these assays?
Lmaj promast: -5; PKD1 kinase inh: -5; Avidin bead fluor: 14; GSH bead fluor: 33; ABCB1 inh: 1; ABCG2 inh: 4

Results for Cc1ccc(NC(=S)C2=C(O)c3ccccc3N(C)S2(=O)=O)cc1 ?
Lmaj promast: -7; PKD1 kinase inh: -11; Avidin bead fluor: 12; GSH bead fluor: 72; ABCB1 inh: 0; ABCG2 inh: 1

How did O=C(/C=C/c1cnc2ccccc2n1)NC12CC3CC(CC(C3)C1)C2 do in these assays?
Lmaj promast: 1; PKD1 kinase inh: -5; Avidin bead fluor: 21; GSH bead fluor: 12; ABCB1 inh: 0; ABCG2 inh: 26

Results for CCCN1C(=O)c2ccccc2NC1c1ccc(C)cc1 (configuration not stated) ?
Lmaj promast: 12; PKD1 kinase inh: 6; Avidin bead fluor: 5; GSH bead fluor: 20; ABCB1 inh: 2; ABCG2 inh: 5

Results for Cc1ccc(NC(=O)Cn2cc(S(=O)(=O)c3ccccc3)c(=O)c3cc(F)ccc32)cc1 ?
Lmaj promast: -7; PKD1 kinase inh: 3; Avidin bead fluor: 6; GSH bead fluor: 13; ABCB1 inh: -1; ABCG2 inh: -1

How did O=C1CSC(c2ccc([N+](=O)[O-])cc2)N1CCN1CCCCC1 (configuration not stated) do in these assays?
Lmaj promast: 86*; PKD1 kinase inh: 0; Avidin bead fluor: 11; GSH bead fluor: 25; ABCB1 inh: 0; ABCG2 inh: -4

What do the screens show for `COc1ccc2[nH]c3c(NCc4ccco4)ncnc3c2c1`?
Lmaj promast: 51*; PKD1 kinase inh: -1; Avidin bead fluor: 29; GSH bead fluor: 9; ABCB1 inh: 0; ABCG2 inh: 2

What do the screens show for `CSc1ccc2c(c1)N(CCC1CCCCN1C)c1ccccc1S2` (configuration not stated)?
Lmaj promast: 99*; PKD1 kinase inh: 3; Avidin bead fluor: 11; GSH bead fluor: 19; ABCB1 inh: -1; ABCG2 inh: -2

Results for COC(=O)CCCCCCCCCC[N+]1(C)CCCCC1 ?
Lmaj promast: 17; PKD1 kinase inh: 2; Avidin bead fluor: 13; GSH bead fluor: 15; ABCB1 inh: 0; ABCG2 inh: -2

Results for Cc1ccc(NC(=O)C[n+]2cc(-c3ccc(C)cc3)n3c2CCC3)cc1 ?
Avidin bead fluor: 8

What do the screens show for `O=C(O)CSc1nnc2c(n1)[nH]c1ccccc12`?
Lmaj promast: -9; PKD1 kinase inh: 1; Avidin bead fluor: 22; GSH bead fluor: 14; ABCB1 inh: 1; ABCG2 inh: 2

Results for CCOc1cc(C)nc(NCc2ccccc2)n1 ?
Lmaj promast: 65*; PKD1 kinase inh: 1; Avidin bead fluor: 10; GSH bead fluor: 45; ABCB1 inh: 0; ABCG2 inh: 0

How did O=c1c(Cl)cc(Cl)nn1-c1ccccc1 do in these assays?
Lmaj promast: 71*; PKD1 kinase inh: -9; Avidin bead fluor: 3; GSH bead fluor: 10; ABCB1 inh: 0; ABCG2 inh: 1

Results for Cc1ccccc1NC(=O)C(C)O/N=C/c1cccc([N+](=O)[O-])c1 (configuration not stated) ?
Lmaj promast: 66*; PKD1 kinase inh: 3; Avidin bead fluor: 10; GSH bead fluor: 39; ABCB1 inh: 0; ABCG2 inh: 3

Results for CCOC(=O)C(=O)Nc1ccc(S(=O)(=O)N2CCOCC2)cc1OC ?
Lmaj promast: -4; PKD1 kinase inh: 10; Avidin bead fluor: 6; GSH bead fluor: 37; ABCB1 inh: 0; ABCG2 inh: 1

What do the screens show for `Cc1cccc(Cn2cc(/C=C/[N+](=O)[O-])c3ccccc32)c1`?
Lmaj promast: 77*; PKD1 kinase inh: -5; Avidin bead fluor: 11; GSH bead fluor: 20; ABCB1 inh: 1; ABCG2 inh: 4

What do the screens show for `O=C(/C=C\c1ccccc1)Oc1cccc2cccnc12`?
Lmaj promast: 98*; PKD1 kinase inh: -1; Avidin bead fluor: 10; GSH bead fluor: 15; ABCB1 inh: 0; ABCG2 inh: 2

How did COC(=O)NCC(c1cccnc1)N1CCOCC1 (configuration not stated) do in these assays?
Lmaj promast: -11; PKD1 kinase inh: -2; Avidin bead fluor: 18; GSH bead fluor: 13; ABCB1 inh: 0; ABCG2 inh: -2

What do the screens show for `Cc1cccc(/C(N)=N/OC(=O)Cc2ccccc2)c1`?
Lmaj promast: -3; PKD1 kinase inh: -2; Avidin bead fluor: 8; GSH bead fluor: 20; ABCB1 inh: 1; ABCG2 inh: 2

What do the screens show for `Cc1cc(Br)ccc1OCC(=O)NNC(=O)c1cnccn1`?
Lmaj promast: 19; PKD1 kinase inh: -7; Avidin bead fluor: 4; GSH bead fluor: 7; ABCB1 inh: 1; ABCG2 inh: 12

How did OC(COC(c1ccccc1)c1ccccc1)CN1CCCCC1 (configuration not stated) do in these assays?
Lmaj promast: 99*; PKD1 kinase inh: -1; Avidin bead fluor: 16; GSH bead fluor: 21; ABCB1 inh: 0; ABCG2 inh: 1

What do the screens show for `O=C(CSc1nnc(SCc2ccc(Cl)cc2)s1)N/N=C/c1c(Cl)cccc1Cl`?
Lmaj promast: 3; PKD1 kinase inh: 0; Avidin bead fluor: 11; GSH bead fluor: 10; ABCB1 inh: 1; ABCG2 inh: 26

How did Cc1ccc[n+](CC(=O)c2ccc(-c3ccccc3)cc2)c1 do in these assays?
Lmaj promast: 100*; PKD1 kinase inh: -4; Avidin bead fluor: 11; GSH bead fluor: 5; ABCB1 inh: 0; ABCG2 inh: -2

How did CCCCN(C(=O)c1ccc2c(c1)OCO2)c1ccccc1 do in these assays?
Lmaj promast: 22; PKD1 kinase inh: -5; Avidin bead fluor: 1; GSH bead fluor: 9; ABCB1 inh: 1; ABCG2 inh: 2

What do the screens show for `CC(=O)Nc1cc(C(=O)N2CCc3ccccc3C2)ccc1Sc1ccc(Cl)cc1`?
Lmaj promast: -5; PKD1 kinase inh: 0; Avidin bead fluor: 17; GSH bead fluor: 18; ABCB1 inh: 0; ABCG2 inh: -2

How did Cc1ccc(NC(=O)NC2(C(=O)NCc3ccccc3)CCCCC2)cc1 do in these assays?
Lmaj promast: 21; PKD1 kinase inh: 0; Avidin bead fluor: 8; GSH bead fluor: 50; ABCB1 inh: 1; ABCG2 inh: 5

Screening results (PubChem)
